The text below walks through data of ChEMBL document CHEMBL1129984, “Synthesis and pharmacological characterization of enantiomerically pure muscarinic agonists: difluoromuscarines” (J Med Chem, 1997).

Each structure is given as a SMILES string.

Assay [1] is filed under the species Cavia porcellus. Nature of the assay: Dissociation constant was evaluated on guinea pig bladder at M3 muscarinic receptor. The method in brief: (§1)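 Dissociation constants and relative efficacies derived from guinea pig tissue agonist responses by the Furchgott and Bursztyn method.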
Assay [2] is filed under the species Cavia porcellus. Nature of the assay: Dissociation constant was evaluated on guinea pig heart (force) at M2 muscarinic receptor. The method, boiled down: as §1
The species named for assay [3] is Cavia porcellus. Nature of the assay: Dissociation constant was evaluated on guinea pig heart (rate) at M2 muscarinic receptor. The method, boiled down: as §1
The species entered for assay [4] is Cavia porcellus. Nature of the assay: Dissociation constant was evaluated on guinea pig ileum at M3 muscarinic receptor. The method, boiled down: as §1
Assay [5] addresses Muscarinic acetylcholine receptor M3 (Cavia porcellus) (UniProt Q8VH26). Nature of the assay: Intrinsic adtivitiy was measured by the ratio between the maximum response and the maximum response of muscarine in guinea pig bladder at Muscarinic acetylcholine receptor M3. Type of assay: functional. The method, boiled down: (§2)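 Isolated guinea pig tissues in PSS. Responses are expressed as a percentage of the maximal response in the control curve. Potency is given as pD₂ (−log ED₅₀, the agonist concentration producing 50% of maximal contraction). […] Parallel tissues received only (±)-muscarine to check sensitivity. 6–10 observations, mean ± SEM.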

Assay [6] has the same target. Nature of the assay: Intrinsic adtivitiy was measured by the ratio between the maximum response and the maximum response of muscarine in guinea pig ileum at Muscarinic acetylcholine receptor M3. Type of assay: functional, tissue-based. The method, boiled down:
as §2

In assay [7] the target is T1, Muscarinic acetylcholine receptor M2 (Rattus norvegicus) (UniProt P10980).
T1 sequence (whole entry): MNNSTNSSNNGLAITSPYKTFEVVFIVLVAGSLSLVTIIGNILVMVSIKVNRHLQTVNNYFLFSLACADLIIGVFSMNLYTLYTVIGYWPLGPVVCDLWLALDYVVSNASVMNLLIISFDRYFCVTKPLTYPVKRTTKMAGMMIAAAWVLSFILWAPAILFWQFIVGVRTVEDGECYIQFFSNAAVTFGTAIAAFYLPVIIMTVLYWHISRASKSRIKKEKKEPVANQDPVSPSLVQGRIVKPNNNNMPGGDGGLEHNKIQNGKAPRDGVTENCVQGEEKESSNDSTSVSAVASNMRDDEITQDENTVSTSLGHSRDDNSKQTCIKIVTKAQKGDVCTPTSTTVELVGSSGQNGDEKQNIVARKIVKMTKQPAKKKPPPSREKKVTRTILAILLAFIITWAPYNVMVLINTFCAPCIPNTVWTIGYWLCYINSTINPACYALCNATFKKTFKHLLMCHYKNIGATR
Nature of the assay: Muscarinic potency was evaluated at cardiac Muscarinic acetylcholine receptor M2 mediating Bradycardia in the pithed rat (Decrease in heart rate). Type of assay: functional. The method in brief: (§3)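 Pithed rats, artificially respired at 60 cycles/min, 1 mL/100 g, and equilibrated ≥30 min until heart rate was stable (basal 300 ± 8 beats/min). Agonists in 0.9% saline given iv at 0.1 mL/100 g, with full recovery between single doses. Heart rate measured from the carotid pressure pulse. ED₅₀ read graphically from dose–response curves. 5–9 observations, mean ± SEM.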

Assay [8] concerns the target Muscarinic acetylcholine receptor M3 (Cavia porcellus) (UniProt Q8VH26). Nature of the assay: Muscarinic potency was evaluated on guinea pig bladder at Muscarinic acetylcholine receptor M3 (expressed as -logED50). Type of assay: functional. The method, boiled down: as §2
Assay [9] has the same target. Nature of the assay: Muscarinic potency was evaluated on guinea pig ileum at Muscarinic acetylcholine receptor M3 (expressed as -logED50). Type of assay: functional, tissue-based. The method in brief:
as §2

The target is the same in assay [10]. Nature of the assay: Relative efficacy was evaluated on guinea pig bladder at Muscarinic acetylcholine receptor M3. Type of assay: functional. The method in brief:
as §1

For assay [11] the target is unchanged. Nature of the assay: Relative efficacy was evaluated on guinea pig ileum at Muscarinic acetylcholine receptor M3. Type of assay: functional, tissue-based. The method in brief: as §1
Assay [12] concerns the target T2, Muscarinic acetylcholine receptor M2 (Homo sapiens) (UniProt P08172).
T2 sequence (whole entry): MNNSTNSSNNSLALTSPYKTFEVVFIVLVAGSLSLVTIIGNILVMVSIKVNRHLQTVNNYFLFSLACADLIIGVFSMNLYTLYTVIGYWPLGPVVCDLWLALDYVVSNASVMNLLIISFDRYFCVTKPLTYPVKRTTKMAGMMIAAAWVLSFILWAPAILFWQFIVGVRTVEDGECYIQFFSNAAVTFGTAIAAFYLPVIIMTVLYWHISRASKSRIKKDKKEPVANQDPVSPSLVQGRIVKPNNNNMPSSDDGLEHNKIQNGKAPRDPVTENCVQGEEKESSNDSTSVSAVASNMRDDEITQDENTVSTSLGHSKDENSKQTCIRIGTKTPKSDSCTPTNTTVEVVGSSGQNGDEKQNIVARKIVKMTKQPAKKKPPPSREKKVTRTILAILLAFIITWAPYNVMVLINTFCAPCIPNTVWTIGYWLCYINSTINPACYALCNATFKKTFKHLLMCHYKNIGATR
Nature of the assay: Relative efficacy was evaluated on guinea pig heart (rate) at Muscarinic acetylcholine receptor M2. Type of assay: functional. The settings on record: Cavia porcellus; target entry is the homologue from another species. The method, boiled down: as §1

Assay [13] has as its target T2, Muscarinic acetylcholine receptor M2 (Homo sapiens). Nature of the assay: Relative efficacy was evaluated on guinea pig heart (force) at Muscarinic acetylcholine receptor M2. Type of assay: functional. Conditions: Cavia porcellus; target entry is the homologue from another species. The method in brief:
as §1

For assay [14], the target named is T3, Muscarinic acetylcholine receptor M1 (Rattus norvegicus) (UniProt P08482).
T3 sequence (whole entry): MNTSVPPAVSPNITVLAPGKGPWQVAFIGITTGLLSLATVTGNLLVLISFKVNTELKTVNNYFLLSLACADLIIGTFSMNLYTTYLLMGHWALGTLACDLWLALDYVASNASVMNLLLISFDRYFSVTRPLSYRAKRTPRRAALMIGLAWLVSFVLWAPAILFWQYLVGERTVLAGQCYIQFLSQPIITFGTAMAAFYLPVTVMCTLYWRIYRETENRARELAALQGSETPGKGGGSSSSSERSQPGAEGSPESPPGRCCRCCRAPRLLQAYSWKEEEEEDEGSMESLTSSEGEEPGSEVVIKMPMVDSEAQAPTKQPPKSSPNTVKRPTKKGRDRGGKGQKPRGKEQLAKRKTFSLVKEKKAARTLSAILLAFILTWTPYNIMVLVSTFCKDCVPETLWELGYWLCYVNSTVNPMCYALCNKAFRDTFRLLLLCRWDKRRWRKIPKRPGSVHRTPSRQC
Nature of the assay: Muscarinic potency was evaluated at ganglionic Muscarinic acetylcholine receptor M1 mediating Tachycardia in the pithed rat (Increase in heart rate). The method in brief:
as §3

The subject of assay [15] is Muscarinic acetylcholine receptor M2 (Cavia porcellus). Nature of the assay: Muscarinic potency was evaluated on guinea pig heart (rate) at Muscarinic acetylcholine receptor M2.
For assay [16] the test system is unchanged. Nature of the assay: Muscarinic potency was evaluated on guinea pig heart (force) at Muscarinic acetylcholine receptor M2 (expressed as -logED50).
The test system is the same in assay [17]. Nature of the assay: Intrinsic activity was measured as the ratio between the maximum response and the maximum response of muscarine in guinea pig heart at Muscarinic acetylcholine receptor M2.

Sequence of Muscarinic acetylcholine receptor M3 (Cavia porcellus) (Q8VH26 1-587): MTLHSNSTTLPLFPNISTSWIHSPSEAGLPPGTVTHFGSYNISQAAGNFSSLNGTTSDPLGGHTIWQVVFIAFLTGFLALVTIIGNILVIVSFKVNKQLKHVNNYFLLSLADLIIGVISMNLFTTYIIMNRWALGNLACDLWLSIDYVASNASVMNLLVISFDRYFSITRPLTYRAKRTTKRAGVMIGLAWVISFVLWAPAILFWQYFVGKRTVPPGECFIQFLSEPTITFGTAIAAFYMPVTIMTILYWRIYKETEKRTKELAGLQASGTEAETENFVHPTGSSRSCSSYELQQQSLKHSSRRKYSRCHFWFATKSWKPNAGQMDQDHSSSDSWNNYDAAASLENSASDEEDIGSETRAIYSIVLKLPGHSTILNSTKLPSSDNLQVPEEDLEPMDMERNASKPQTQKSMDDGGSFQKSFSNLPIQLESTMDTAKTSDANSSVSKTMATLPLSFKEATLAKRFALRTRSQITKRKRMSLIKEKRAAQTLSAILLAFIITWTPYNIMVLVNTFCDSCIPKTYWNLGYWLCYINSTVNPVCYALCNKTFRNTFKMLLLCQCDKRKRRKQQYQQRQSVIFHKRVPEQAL

As to `C[C@@H]1O[C@H](C[N+](C)(C)C)CC1(F)F`, the “-Log Kd” value came out at 4.4 in the assay filed under Cavia porcellus [1], 4.37 in the assay filed under Cavia porcellus [2], 3.39 in the assay listed under Cavia porcellus [3] and 4.7 in the assay listed under Cavia porcellus [4]. The Intrinsic activity in assay [5] was 0.83; in [6], 0.99; in assay [17] it was 1. Moreover, the 50% effective dose (ED50) (in general, the midpoint of the dose-response relation) in [7] turned out to be 0.14 mg/kg; in assay [14], 0.05 mg/kg. Moreover, the pD2 in assay [8] was determined as 5.23; in assay [9], 5.8; in assay [16] it was 6.56. Besides, the Relative efficacy in [10] was determined as 0.6; in assay [11] it was 0.9; in assay [12], 23; in [13] it was 1.6. In assay [15], this compound registered a -Log ED50 of 6.58.
As to `C[C@@H]1O[C@H](C[N+](C)(C)C)C[C@H]1F`, the “-Log Kd” value came out at 4.39 in the assay listed under Cavia porcellus [1], 4.67 in the assay filed under Cavia porcellus [2], 5.77 in the assay filed under Cavia porcellus [3] and 5.72 in the assay filed under Cavia porcellus [4]. The values for the Intrinsic activity in assay [5], in assay [6] and in assay [17] were 0.88, 0.95 and 0.98, respectively. Further, the results for the ED50 in assay [7] and in [14] were 0.0235 mg/kg and 0.0045 mg/kg, respectively. Moreover, the pD2 is 5.66 in assay [8], 7.36 in [9] and 6.73 in [16]. The Relative efficacy in [10] was 1.5; in [11], 3; in assay [12], 0.2; in [13], 1.2. In addition, in assay [15], the -Log ED50 was found to be 6.87.
Take `C[C@@H]1O[C@@H](C[N+](C)(C)C)CC1(F)F`: the values for the Intrinsic activity in assay [5], in [6] and in assay [17] were 1, 0.97 and 1, respectively. For the same compound, the pD2 in assay [8] came out at 4.16; in [9] it was 5.33; in assay [16], 6.28.
In the case of `C[C@H]1O[C@@H](C[N+](C)(C)C)CC1(F)F`, the “-Log Kd” value is 3.71 in the assay listed under Cavia porcellus [1], 3.64 in the assay filed under Cavia porcellus [2], 3.48 in the assay listed under Cavia porcellus [3] and 4.47 in the assay filed under Cavia porcellus [4]. Besides, the Intrinsic activity was 0.95 in [5], 0.98 in assay [6] and 0.97 in [17]. Also, the results for the 50% effective dose (ED50) in assay [7] and in assay [14] were 0.274 mg/kg and 0.1 mg/kg, respectively. Further, the pD2 in assay [8] was determined as 3.82; in assay [9], 5.53; in [16], 5.76. Further, the Relative efficacy in assay [10] was 0.2; in assay [11], 0.8; in [12] it was 10; in assay [13] it was 1.3. Also, the -Log ED50 in [15] worked out at 6.31.
Regarding `C[C@@H]1O[C@H](C[N+](C)(C)C)C[C@H]1O` (racemic) [MUSCARINE], the “-Log Kd” value in the assay listed under Cavia porcellus [1] is 4.62; in the assay listed under Cavia porcellus [4], 5.95. In addition, the Intrinsic activity in [6] is 1. For the same compound, the pD2 in assay [8] was 5.69; in assay [9], 7.1.
With `C[C@H]1O[C@H](C[N+](C)(C)C)CC1(F)F`, the Intrinsic activity in assay [5] came to 0.67; in [6], 0.99; in assay [17] it was 0.98. Further, the pD2 in assay [8] is 3.95; in [9], 4.85; in assay [16], 5.77.
